Data reported in ChEMBL document CHEMBL5126600, “Discovery of the First-in-Class G9a/GLP Covalent Inhibitors” (J Med Chem, 2022).

Experiments:
[1] = target: T1, Histone-lysine N-methyltransferase EHMT1 (Homo sapiens, UniProt Q9H9B1); assay: Inhibition of human GLP (982 to 1266 residues) using H3 peptide as substrate measured upto 45 mins in presence of SAM cofactor
T1 sequence (Q9H9B1 whole entry): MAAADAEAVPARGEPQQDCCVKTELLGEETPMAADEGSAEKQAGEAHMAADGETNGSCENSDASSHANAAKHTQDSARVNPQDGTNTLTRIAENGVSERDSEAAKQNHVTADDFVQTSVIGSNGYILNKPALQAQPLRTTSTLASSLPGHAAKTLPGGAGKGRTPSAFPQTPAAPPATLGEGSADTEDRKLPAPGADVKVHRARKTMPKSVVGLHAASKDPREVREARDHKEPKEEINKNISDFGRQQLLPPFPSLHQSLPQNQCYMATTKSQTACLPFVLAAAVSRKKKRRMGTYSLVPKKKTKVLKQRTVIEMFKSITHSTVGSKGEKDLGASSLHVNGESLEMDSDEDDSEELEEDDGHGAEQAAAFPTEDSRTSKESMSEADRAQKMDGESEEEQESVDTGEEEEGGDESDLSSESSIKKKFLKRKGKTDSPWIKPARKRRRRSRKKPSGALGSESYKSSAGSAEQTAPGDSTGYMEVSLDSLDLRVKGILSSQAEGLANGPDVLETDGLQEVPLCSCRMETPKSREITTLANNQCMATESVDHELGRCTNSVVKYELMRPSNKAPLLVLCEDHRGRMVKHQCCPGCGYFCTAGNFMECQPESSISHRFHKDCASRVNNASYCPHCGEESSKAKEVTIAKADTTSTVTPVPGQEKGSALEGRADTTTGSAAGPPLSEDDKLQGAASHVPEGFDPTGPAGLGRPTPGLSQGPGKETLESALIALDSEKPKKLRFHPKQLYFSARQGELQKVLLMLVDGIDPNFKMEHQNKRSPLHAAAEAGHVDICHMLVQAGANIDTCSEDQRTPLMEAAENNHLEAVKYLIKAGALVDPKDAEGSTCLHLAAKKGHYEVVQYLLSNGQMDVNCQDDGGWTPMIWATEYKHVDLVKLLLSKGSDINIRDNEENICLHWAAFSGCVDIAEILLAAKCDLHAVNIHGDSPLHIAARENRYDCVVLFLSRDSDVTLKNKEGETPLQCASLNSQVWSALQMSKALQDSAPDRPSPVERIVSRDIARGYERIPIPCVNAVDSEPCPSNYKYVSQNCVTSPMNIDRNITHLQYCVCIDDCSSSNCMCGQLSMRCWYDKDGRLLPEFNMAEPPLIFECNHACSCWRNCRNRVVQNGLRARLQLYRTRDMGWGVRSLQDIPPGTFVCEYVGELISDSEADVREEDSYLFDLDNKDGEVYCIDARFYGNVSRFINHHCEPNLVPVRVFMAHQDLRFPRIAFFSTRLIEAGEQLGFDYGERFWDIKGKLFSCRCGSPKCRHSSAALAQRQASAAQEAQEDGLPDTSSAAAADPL
Method in brief: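 Contracted scintillation proximity assay following 3H-methyl transfer from SAM (1 μM) to H3 peptide (0.05 μM) by G9a or GLP (5 nM each), with preincubation times of 5, 15 or 45 min; four replicates.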

[2] = target: T2, Histone-lysine N-methyltransferase EHMT2 (Homo sapiens, UniProt Q96KQ7); assay: Binding affinity to human G9a (913 to 1193 residues) assessed as dissociation constant by isothermal titration calorimetry method
T2 sequence (Q96KQ7 whole entry): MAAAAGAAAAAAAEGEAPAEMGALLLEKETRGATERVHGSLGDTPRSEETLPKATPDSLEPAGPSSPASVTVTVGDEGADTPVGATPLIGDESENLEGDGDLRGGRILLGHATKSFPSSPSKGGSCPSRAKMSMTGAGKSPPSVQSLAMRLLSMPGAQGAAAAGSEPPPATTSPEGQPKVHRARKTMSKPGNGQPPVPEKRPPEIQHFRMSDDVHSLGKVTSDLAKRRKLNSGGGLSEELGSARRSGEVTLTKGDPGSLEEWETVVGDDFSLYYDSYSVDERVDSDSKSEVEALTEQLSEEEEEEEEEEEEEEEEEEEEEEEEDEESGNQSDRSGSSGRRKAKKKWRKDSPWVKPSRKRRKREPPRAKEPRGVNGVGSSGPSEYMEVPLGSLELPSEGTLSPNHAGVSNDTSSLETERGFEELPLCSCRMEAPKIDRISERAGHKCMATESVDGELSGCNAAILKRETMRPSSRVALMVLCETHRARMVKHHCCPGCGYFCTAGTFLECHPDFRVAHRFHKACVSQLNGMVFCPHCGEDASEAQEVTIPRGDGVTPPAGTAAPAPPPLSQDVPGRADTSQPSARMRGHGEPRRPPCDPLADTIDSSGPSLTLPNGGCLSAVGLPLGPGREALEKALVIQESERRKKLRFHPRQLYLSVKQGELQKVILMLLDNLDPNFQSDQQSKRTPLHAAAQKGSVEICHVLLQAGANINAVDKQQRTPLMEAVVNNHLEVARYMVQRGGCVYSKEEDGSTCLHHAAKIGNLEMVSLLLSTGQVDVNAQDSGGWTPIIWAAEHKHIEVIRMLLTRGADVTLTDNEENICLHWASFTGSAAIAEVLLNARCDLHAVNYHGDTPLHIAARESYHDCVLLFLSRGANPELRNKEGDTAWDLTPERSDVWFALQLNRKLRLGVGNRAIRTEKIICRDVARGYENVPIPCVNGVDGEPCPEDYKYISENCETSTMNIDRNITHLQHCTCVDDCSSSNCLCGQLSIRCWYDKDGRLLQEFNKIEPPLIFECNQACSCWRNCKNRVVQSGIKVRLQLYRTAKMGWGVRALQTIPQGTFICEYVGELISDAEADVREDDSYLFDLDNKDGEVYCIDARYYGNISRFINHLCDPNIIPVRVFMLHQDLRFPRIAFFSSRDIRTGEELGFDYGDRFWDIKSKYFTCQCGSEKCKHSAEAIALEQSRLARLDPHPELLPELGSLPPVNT
Method in brief: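 Initial 0.4 μL injection, then 13 injections of 500 μM compound from the syringe, stirred at 750 rpm. Experiment time about 50 min. Data fitted to a single binding site model. Mean ± SD of two independent measurements.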

[3] = target: Histone-lysine N-methyltransferase, H3 lysine-36 specific (Homo sapiens) (UniProt Q96L73); assay: Inhibition of N-terminal His-tagged NSD1 (1538 to 2696 residues) (unknown origin) expressed in baculovirus expression system at 1 uM using 3H-SAM as a substrate relative to control
Method in brief: (§1)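 Contracted 3H-SAM methyl-transfer scintillation proximity assay against a panel of methyltransferases; compound tested at 1 μM in duplicate; inhibition expressed as percent of control enzyme activity.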

[4] = target: Histone-lysine N-methyltransferase NSD2 (Homo sapiens) (UniProt O96028); assay: Inhibition of NSD2 (2 to 1365 residues) (unknown origin) at 1 uM expressed in baculovirus expression system using 3H-SAM as a substrate relative to control; method in brief: as §1
Sequence of Histone-lysine N-methyltransferase NSD2 (Homo sapiens) (O96028 whole entry, the tested form may be a part): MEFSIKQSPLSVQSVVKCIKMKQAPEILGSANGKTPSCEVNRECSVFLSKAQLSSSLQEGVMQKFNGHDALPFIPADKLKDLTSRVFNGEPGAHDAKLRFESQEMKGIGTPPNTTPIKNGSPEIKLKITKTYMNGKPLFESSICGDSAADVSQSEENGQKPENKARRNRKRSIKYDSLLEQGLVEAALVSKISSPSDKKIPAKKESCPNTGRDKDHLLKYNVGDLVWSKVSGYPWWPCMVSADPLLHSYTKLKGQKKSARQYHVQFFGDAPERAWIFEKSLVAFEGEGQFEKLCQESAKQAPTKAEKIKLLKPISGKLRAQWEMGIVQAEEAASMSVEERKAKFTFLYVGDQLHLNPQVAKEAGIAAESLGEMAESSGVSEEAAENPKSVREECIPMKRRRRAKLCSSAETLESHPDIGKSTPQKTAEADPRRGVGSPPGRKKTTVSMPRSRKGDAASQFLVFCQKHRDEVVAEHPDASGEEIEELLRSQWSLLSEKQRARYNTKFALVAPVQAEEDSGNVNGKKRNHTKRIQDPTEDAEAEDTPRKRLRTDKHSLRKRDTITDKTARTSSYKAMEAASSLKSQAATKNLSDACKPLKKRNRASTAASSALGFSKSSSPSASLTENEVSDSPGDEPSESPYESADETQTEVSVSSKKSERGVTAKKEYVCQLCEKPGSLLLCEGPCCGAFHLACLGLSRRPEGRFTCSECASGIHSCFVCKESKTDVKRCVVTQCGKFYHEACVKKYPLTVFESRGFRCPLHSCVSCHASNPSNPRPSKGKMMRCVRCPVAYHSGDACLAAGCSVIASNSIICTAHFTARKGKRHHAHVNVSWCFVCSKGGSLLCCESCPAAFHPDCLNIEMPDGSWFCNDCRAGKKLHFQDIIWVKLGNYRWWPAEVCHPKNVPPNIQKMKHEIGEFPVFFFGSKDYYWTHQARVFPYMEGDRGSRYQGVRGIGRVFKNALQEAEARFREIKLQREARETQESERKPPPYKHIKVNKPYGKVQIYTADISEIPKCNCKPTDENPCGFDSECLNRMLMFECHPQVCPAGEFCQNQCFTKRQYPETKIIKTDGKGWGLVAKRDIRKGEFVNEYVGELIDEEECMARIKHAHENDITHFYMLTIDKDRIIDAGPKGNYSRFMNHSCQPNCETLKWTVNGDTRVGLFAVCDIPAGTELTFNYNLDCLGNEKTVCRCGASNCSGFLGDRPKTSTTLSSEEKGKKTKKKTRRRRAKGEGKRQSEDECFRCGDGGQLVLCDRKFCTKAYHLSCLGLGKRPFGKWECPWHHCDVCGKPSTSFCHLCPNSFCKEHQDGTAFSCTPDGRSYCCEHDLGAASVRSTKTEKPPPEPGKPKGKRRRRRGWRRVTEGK

Sequence of Histone-lysine N-methyltransferase, H3 lysine-36 specific (Homo sapiens) (Q96L73 whole entry, the tested form may be a part): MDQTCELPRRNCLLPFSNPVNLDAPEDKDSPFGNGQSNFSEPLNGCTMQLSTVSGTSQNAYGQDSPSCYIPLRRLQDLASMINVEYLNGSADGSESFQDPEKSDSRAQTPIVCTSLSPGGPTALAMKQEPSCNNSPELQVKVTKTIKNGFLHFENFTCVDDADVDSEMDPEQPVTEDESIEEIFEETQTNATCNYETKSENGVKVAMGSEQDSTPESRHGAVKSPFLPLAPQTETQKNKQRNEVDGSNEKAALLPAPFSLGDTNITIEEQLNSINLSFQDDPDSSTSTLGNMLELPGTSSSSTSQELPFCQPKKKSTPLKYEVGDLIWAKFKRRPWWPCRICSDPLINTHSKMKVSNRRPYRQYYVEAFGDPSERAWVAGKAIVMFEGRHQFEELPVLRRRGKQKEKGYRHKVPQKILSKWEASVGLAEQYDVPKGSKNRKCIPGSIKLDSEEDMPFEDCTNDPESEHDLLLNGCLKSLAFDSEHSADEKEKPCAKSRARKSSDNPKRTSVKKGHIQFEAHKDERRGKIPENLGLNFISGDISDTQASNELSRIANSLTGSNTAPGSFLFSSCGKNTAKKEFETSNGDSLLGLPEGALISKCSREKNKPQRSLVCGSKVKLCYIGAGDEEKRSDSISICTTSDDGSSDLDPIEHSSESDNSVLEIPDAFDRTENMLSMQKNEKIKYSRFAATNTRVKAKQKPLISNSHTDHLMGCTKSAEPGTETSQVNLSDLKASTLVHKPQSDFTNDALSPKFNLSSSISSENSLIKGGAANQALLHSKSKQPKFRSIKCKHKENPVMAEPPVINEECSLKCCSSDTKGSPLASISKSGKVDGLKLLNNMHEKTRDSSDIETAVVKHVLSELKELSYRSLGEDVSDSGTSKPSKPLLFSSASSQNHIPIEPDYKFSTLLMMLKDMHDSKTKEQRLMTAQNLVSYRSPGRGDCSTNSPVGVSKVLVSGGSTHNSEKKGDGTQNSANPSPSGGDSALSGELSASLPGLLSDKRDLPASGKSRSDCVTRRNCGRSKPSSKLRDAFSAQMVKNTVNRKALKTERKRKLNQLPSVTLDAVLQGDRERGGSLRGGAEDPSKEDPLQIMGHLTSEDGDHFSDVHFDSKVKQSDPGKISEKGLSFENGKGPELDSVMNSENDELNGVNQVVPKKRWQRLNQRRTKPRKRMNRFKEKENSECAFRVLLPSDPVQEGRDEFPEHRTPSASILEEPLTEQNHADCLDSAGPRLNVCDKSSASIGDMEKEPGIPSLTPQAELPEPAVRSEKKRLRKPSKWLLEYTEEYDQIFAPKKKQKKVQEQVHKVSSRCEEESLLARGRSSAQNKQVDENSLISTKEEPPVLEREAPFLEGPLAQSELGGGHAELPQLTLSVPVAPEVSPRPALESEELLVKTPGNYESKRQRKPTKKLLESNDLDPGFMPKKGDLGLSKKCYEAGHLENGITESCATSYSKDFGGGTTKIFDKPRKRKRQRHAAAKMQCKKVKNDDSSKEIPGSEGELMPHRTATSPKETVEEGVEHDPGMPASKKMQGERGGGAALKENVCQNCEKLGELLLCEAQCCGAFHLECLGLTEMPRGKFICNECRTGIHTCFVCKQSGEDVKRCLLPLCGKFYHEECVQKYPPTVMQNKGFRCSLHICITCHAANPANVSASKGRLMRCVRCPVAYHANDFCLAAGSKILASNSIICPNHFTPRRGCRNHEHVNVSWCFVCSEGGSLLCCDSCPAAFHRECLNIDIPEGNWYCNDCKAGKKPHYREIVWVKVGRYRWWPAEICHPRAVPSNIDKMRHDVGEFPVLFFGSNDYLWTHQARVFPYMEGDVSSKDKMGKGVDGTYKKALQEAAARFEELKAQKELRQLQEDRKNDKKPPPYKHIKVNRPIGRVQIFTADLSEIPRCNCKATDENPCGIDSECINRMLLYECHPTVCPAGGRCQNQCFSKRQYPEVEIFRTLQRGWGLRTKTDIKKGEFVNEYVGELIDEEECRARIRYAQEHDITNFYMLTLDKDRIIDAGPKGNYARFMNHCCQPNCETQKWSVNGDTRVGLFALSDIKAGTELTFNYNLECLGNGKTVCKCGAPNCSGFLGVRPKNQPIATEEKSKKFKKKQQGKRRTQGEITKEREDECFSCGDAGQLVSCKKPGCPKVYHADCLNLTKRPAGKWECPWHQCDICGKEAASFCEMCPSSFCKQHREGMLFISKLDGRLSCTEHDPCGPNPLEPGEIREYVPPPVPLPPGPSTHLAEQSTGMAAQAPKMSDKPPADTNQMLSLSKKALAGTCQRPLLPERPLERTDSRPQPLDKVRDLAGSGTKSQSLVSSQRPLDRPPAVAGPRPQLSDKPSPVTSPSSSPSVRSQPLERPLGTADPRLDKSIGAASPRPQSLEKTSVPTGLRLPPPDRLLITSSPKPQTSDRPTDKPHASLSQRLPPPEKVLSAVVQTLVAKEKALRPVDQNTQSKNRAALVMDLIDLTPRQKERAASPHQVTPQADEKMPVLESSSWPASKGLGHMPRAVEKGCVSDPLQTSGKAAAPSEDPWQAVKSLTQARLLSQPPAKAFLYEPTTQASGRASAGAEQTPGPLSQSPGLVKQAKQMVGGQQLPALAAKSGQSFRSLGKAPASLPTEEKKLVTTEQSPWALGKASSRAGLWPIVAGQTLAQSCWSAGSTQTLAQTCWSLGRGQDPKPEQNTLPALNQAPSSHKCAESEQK

With C=CC(=O)Nc1cc(NC2CCN(C(C)C)CC2)c2cc(OC)c(OCCCN3CCCC3)cc2n1 the IC50 [1] was 0.14 µM, the Kd [2] was 0.044 µM and the inhibition [3] was < 50%. The inhibition [4] was < 50%.
